Assay results: ChEMBL document CHEMBL4257532, “Synthesis and antitumoral activity of novel analogues monastrol-fatty acids against glioma cells” (Medchemcomm, 2018)
The source made the active and inactive calls. No cut-off for these calls is given here.

Assays:
C6 [1] = assay: Antiproliferative activity against rat C6 cells at 5 to 50 uM after 48 hrs by Neubauer chamber method; format: functional, cell-based
In short: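 C6 rat glioma cells (ATCC) grown in DMEM/10% FBS with penicillin/streptomycin and Fungizone at 37 °C, 5% CO2. Plated at 5 × 10^3 cells/well and treated 48 h with 5, 10, 25 or 50 μM, dissolved in DMSO. Vehicle control was 1% DMSO. Cells then trypsinized and aliquots counted in a Neubauer chamber. ANOVA with Tukey post-test versus control.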

C6 [2] = assay: Cytotoxicity against rat C6 cells assessed as reduction in cell viability after 48 hrs by MTT assay; format: functional, cell-based; conditions: for IC50: C6, 48 h
In short: (§1)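 C6 rat glioma cells in DMEM/10% FBS at 37 °C, 5% CO2. Seeded at 1 × 10^4 cells/well and exposed 48 h to 5–50 μM in DMSO, with a 1% DMSO vehicle control. MTT added at 0.5 mg/mL final for 60 min at 37 °C. Formazan dissolved in DMSO and read at 492 nm. Viability expressed as % of control. IC50 by linear regression of % inhibition against log concentration.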

C6 [3] = assay: Cytotoxicity against rat C6 cells assessed as reduction in cell viability at 5 uM after 48 hrs by MTT assay relative to control; format: functional; in short: as §1
C6 [4] = assay: Potency index, ratio of monastrol-palmitic acid IC50 to compound IC50 for cytotoxicity against rat C6 cells; format: functional
C6 [5] = assay: Cytotoxicity against rat C6 cells assessed as reduction in cell viability at 10 uM after 48 hrs by MTT assay; format: functional, cell-based; in short: as §1

Compound | Activity (C6 [1]) | IC50 (C6 [2]) | Activity (C6 [3]) | Ratio IC50 (C6 [4]) | Activity (C6 [2]) | Activity (C6 [5])
CCCCCCCC/C=C\CCCCCCCC1=C(C(=O)OC)C(c2cccc(O)c2)NC(=S)N1 (stereo not drawn) | Active | 38.4 µM |  |  |  | 
CCCCCCCCCCCCCCCCCC1=C(C(=O)OC)C(c2cccc(O)c2)NC(=O)N1 (stereo not drawn) | Active | 21.8 µM | Active |  |  | 
CCCCCCCCCCCCCCCCCC1=C(C(=O)OC)C(c2cccc(O)c2)NC(=S)N1 (stereo not drawn) | Active | 6.85 µM | 50% | 2.5 | Dose-dependent effect | 
CCOC(=O)C1=C(C)NC(=S)NC1c1cccc(O)c1 (stereo not drawn) [MONASTROL] | Active | 87.8 µM |  |  |  | 
CCCCCCCCCCCCCCCC1=C(C(=O)OC)C(c2cccc(O)c2)NC(=O)N1 (stereo not drawn) | Active | 79.4 µM | Active |  |  | 
CCCCCCCC/C=C\CCCCCCCC1=C(C(=O)OC)C(c2cccc(O)c2)NC(=O)N1 (stereo not drawn) | Active | 166 µM |  |  |  | Active
CCCCCCCCCCCCCCCC1=C(C(=O)OC)C(c2cccc(O)c2)NC(=S)N1 (stereo not drawn) | Active | 5.11 µM | 50% | 2.5 | Dose-dependent effect | 
